ChEMBL document CHEMBL3124823, “1,2,3-Triazole-containing derivatives of rupestonic acid: click-chemical synthesis and antiviral activities against influenza viruses” (Eur J Med Chem, 2014)
≈ marks a conversion by molar mass, not a printed value.

How the values were obtained:
Influenza B virus [1] = experiment: Ratio of ribavirin IC50 to compound IC50 for Influenza B virus jifang/13/97 infected in MDCK cells; type: functional
[2] = Selectivity index, ratio of TC50 for MDCK cells to IC50 for Influenza B virus jifang/13/97; type: toxicity, cell-based; conditions: dog, read-out: Selectivity Index
Outline: (§1)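 Selectivity index = TC50 (MDCK, 48 h visual cytotoxicity) / IC50 from the 40 h CPE-inhibition assay for the given strain.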

Influenza B virus [3] = experiment: Antiviral activity against Influenza B virus jifang/13/97 infected in MDCK cells assessed as inhibition of virus-induced cytopathicity after 40 hrs; type: functional, organism-based; conditions: jifang/13/97, MDCK
Outline: (§2)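 CPE reduction in MDCK cells: cells grown 24 h at 37 °C, 5% CO2, then infected and held 2 h at 37 °C before the inoculum was removed. Threefold serial drug dilutions (8 levels from 20 mg/mL DMSO stocks) were added and incubated 40 h at 37 °C. CPE inhibition was scored against cell and virus controls to give IC50. Ribavirin and oseltamivir were the controls.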

Influenza A virus [4] = experiment: Antiviral activity against Influenza A virus A/hanfang/359/95(H3N2) infected in MDCK cells assessed as inhibition of virus-induced cytopathicity after 40 hrs; type: functional, organism-based; outline: as §2
Influenza A virus [5] = experiment: Antiviral activity against Influenza A virus (A/FM/1/1947(H1N1)) infected in MDCK cells assessed as inhibition of virus-induced cytopathicity after 40 hrs; type: functional, organism-based; conditions: A/Fort Monmouth/1/1947(H1N1); outline: as §2
[6] = Cytotoxicity against MDCK cells after 48 hrs; type: cell-based, Canis lupus familiaris; conditions: dog, read-out: TC50
Outline: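 MDCK cells seeded at 25000 per well and cultured 24 h at 37 °C, 5% CO2. Threefold dilutions were added to the monolayer and culture continued 48 h. Cytopathic changes were recorded by observation, and TC50 was calculated by the Reed & Muench method.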

[7] = Selectivity index, ratio of TC50 for MDCK cells to IC50 for Influenza A virus A/hanfang/359/95(H3N2); type: toxicity, cell-based; conditions: dog, read-out: Selectivity Index; outline: as §1
[8] = Selectivity index, ratio of TC50 for MDCK cells to IC50 for Influenza A virus (A/Tianjinjinnan/15/2009/H1N1); type: toxicity, cell-based; conditions: dog, read-out: Selectivity Index; outline: as §1
[9] = Selectivity index, ratio of TC50 for MDCK cells to IC50 for Influenza A virus (A/FM/1/1947(H1N1)); type: toxicity, cell-based; conditions: dog, read-out: Selectivity Index; outline: as §1

SMILES	Ratio IC50 (Influenza B virus [1])	selectivity ratio [2]	IC50 (Influenza B virus [3]) [µg/mL]	IC50 (Influenza A virus [4]) [µg/mL]	IC50 (Influenza A virus [5]) [µg/mL]	CC50 at 48 h [6] [µg/mL]	selectivity ratio [7]	selectivity ratio [8]	selectivity ratio [9]
C=C(C(=O)NCc1cn(Cc2cccc(Cl)c2)nn1)[C@@H]1CC[C@H](C)[C@@H]2CC(=O)C(C)=C2C1	>4	3.9	7.41 (≈ 16.4 µM)	> 7.41	> 7.41	28.6 (≈ 63.2 µM)	–	–	–
C=C(C(=O)NCc1cn(Cc2ccc(Cl)cc2)nn1)[C@@H]1CC[C@H](C)[C@@H]2CC(=O)C(C)=C2C1	>4	8.55	2.09 (≈ 4.61 µM)	> 2.47	> 2.47	17.2 (≈ 38.1 µM)	–	–	–
C=C(C(=O)NCc1cn(Cc2ccccc2F)nn1)[C@@H]1CC[C@H](C)[C@@H]2CC(=O)C(C)=C2C1	–	–	> 66.7	> 66.7	> 66.7	116 (≈ 265 µM)	–	–	–
C=C(C(=O)NCc1cn(Cc2cccc(F)c2)nn1)[C@@H]1CC[C@H](C)[C@@H]2CC(=O)C(C)=C2C1	>4	14.3	4.71 (≈ 10.8 µM)	> 22.2	> 22.2	66.7 (≈ 153 µM)	–	–	–
C=C(C(=O)NCc1cn(Cc2ccc(Cl)c(Cl)c2)nn1)[C@@H]1CC[C@H](C)[C@@H]2CC(=O)C(C)=C2C1	>4	9.9	6.79 (≈ 13.9 µM)	17.5 (≈ 35.9 µM)	≥ 17.2	66.7 (≈ 137 µM)	4.1	3	–
C=C(C(=O)NCc1cn(C2C=CCCC2)nn1)[C@@H]1CC[C@H](C)[C@@H]2CC(=O)C(C)=C2C1 (stereo not given in full)	–	7.85	13.4 (≈ 32.8 µM)	> 22.2	9.75 (≈ 23.9 µM)	96.2 (≈ 235 µM)	–	4.96	9.86
C=C(C(=O)NCc1cn(C2CCCCC2)nn1)[C@@H]1CC[C@H](C)[C@@H]2CC(=O)C(C)=C2C1	–	1.95	19.7 (≈ 48.1 µM)	> 7.41	> 7.41	38.5 (≈ 93.7 µM)	–	1.73	–
C=C(C(=O)OCc1cn(Cc2ccccc2C)nn1)[C@@H]1CC[C@H](C)[C@@H]2CC(=O)C(C)=C2C1	–	2.55	18.8 (≈ 43.4 µM)	> 22.2	> 22.2	46.2 (≈ 107 µM)	–	–	–
C=C(C(=O)OCc1cn(Cc2cccc(C)c2)nn1)[C@@H]1CC[C@H](C)[C@@H]2CC(=O)C(C)=C2C1	–	≥ 4	≥ 9.54	> 22.2	12.3 (≈ 28.4 µM)	38.5 (≈ 88.8 µM)	–	1.98	3.76
C=C(C(=O)OCc1cn(Cc2ccc(C)cc2)nn1)[C@@H]1CC[C@H](C)[C@@H]2CC(=O)C(C)=C2C1	–	≥ 4.32	≥ 22.2	> 22.2	> 22.2	96.2 (≈ 222 µM)	–	–	–
C=C(C(=O)OCc1cn(Cc2ccccc2)nn1)[C@@H]1CC[C@H](C)[C@@H]2CC(=O)C(C)=C2C1	–	≥ 3.9	≥ 7.41	> 7.41	> 7.41	28.6 (≈ 68.2 µM)	–	–	–
C=C(C(=O)OCc1cn(Cc2cccc(OC)c2)nn1)[C@@H]1CC[C@H](C)[C@@H]2CC(=O)C(C)=C2C1	–	–	> 22.2	> 22.2	> 22.2	96.2 (≈ 214 µM)	–	–	–
C=C(C(=O)OCc1cn(Cc2ccc(OC)cc2)nn1)[C@@H]1CC[C@H](C)[C@@H]2CC(=O)C(C)=C2C1	–	≥ 2.1	≥ 22.2	> 22.2	19.7 (≈ 43.9 µM)	46.2 (≈ 103 µM)	–	2.08	2.68
C=C(C(=O)OCc1cn(Cc2ccccc2Cl)nn1)[C@@H]1CC[C@H](C)[C@@H]2CC(=O)C(C)=C2C1	–	10.4	14.8 (≈ 32.6 µM)	40.2 (≈ 88.5 µM)	> 66.7	115 (≈ 254 µM)	3.31	1.98	–
CCOC(=O)C1=C[C@@H](OC(CC)CC)[C@H](NC(C)=O)[C@@H](N)C1 [OSELTAMIVIR]	–	–	–	1 (≈ 3.2 µM)	2.81 (≈ 8.99 µM)	1260 (≈ 4030 µM)	1240	–	448
C=C(C(=O)O)[C@@H]1CC[C@H](C)[C@@H]2CC(=O)C(C)=C2C1 [PECHUELOIC ACID]	–	> 4030	181 (≈ 727 µM)	–	4650 (≈ 18700 µM)	248 (≈ 999 µM)	25.8	> 1340	> 111
